The values that follow come from ChEMBL document CHEMBL4004786, “Nanomolar Antimalarial Agents against Chloroquine-Resistant Plasmodium falciparum from Medicinal Plants and Their Structure-Activity Relationships” (J Nat Prod, 2017).

As a reminder, the pIC50 is the IC50 on a negative log10 scale, so that one unit is a factor of ten.

pIC50: −log10 of the molar value.

The test system of one series is Plasmodium falciparum. Briefly: Antimalarial activity against chloroquine-resistant Plasmodium falciparum Dd2 assessed as parasite growth inhibition after 72 hrs by SYBR Green 1 assay. In kind it is functional. Conditions: Dd2, 72 h. Put shortly:
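Viability was read by SYBR Green I DNA quantitation and normalized to DMSO-treated untreated controls. IC50 came from nonlinear regression, averaging at least three independent experiments run in triplicate, with standard deviations.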
`CO[C@]12OC(=O)C(C)=C1C1=C3[C@](C)([C@@H]4C[C@@H]4[C@@]3(O)C[C@@H]3[C@]14OC(=O)C1=C4C[C@H]4[C@](O)(COC(=O)/C(C)=C/COC(=O)CCC(=O)OC1)[C@H]1C[C@H]1[C@]34C)[C@H]2O`: the pIC50 was less than 4.60.
Consider `C=C1[C@H]2C[C@H]2[C@@]2(C)[C@H]1[C@@H](OC(C)=O)C1=C(C)C(=O)O[C@@]13C1=C4[C@](C)([C@@H]5C[C@@H]5[C@@]4(O)C[C@H]32)[C@@H](O)C(=O)/C1=C(/C)C(=O)OC`, for which the pIC50 was less than 4.60.
Turning to `COC(=O)/C(C)=C1\C(=O)[C@H](O)[C@]2(C)C3=C(C[C@@H]4[C@]5(OC(=O)C(CO)=C5C[C@H]5[C@H](COC(C)=O)[C@H]6C[C@H]6[C@]45C)[C@H]31)[C@H]1C[C@H]12`, the pIC50 was 6.24.
Still for that read-out and setting: with `COC(=O)CCC(=O)OCC1=C2C[C@H]3[C@](O)(COC(=O)/C=C(\C)C=O)[C@H]4C[C@H]4[C@]3(C)[C@@H]3CC4=C5[C@H](/C(=C(\C)C(=O)OC)C(=O)[C@H](O)[C@@]5(C)[C@@H]5C[C@H]45)[C@]23OC1=O` the figure was 8.28; with `COC(=O)CCC(=O)OCC1=C2C[C@H]3[C@](O)(COC(=O)/C=C(\C)CO)[C@H]4C[C@H]4[C@]3(C)[C@@H]3C=C4C5=C(C6=C(C)C(=O)O[C@]6(O)[C@H](O)[C@@]5(C)[C@@H]5C[C@H]45)[C@]23OC1=O`, 6.70.
Still for that read-out and setting: with `COC(=O)/C(C)=C1\C(=O)[C@H](O)[C@]2(C)C3=C(C[C@@H]4[C@]5(OC(=O)C(CO)=C5C[C@H]5[C@](O)(CO)[C@H]6C[C@H]6[C@]45C)[C@H]31)[C@H]1C[C@H]12` the figure was 5.34; with `C=C1[C@H]2C[C@H]2[C@@]2(C)[C@H]1[C@@H](OC(C)=O)C1=C(C)C(=O)O[C@@]13C1=C4[C@@](C)(C(=O)[C@@]5(O)OC(=O)C(C)=C15)[C@@H]1C[C@@H]1[C@@]4(O)C[C@H]32`, less than 4.60; with `C=C1[C@H]2C[C@H]2[C@@]2(C)[C@H]1[C@@H](OC(C)=O)C1=C(C)C(=O)O[C@@]13C1=C4[C@](O)(C[C@H]32)[C@H]2C[C@H]2[C@]4(C)CC(=O)/C1=C(/C)C(=O)OC`, less than 4.60.
On the same count and under the same terms, to `COC(=O)/C(C)=C1\C(=O)[C@H](O)[C@]2(C)C3=C(C[C@@H]4[C@]5(OC(=O)C(CO)=C5C[C@H]5[C@](O)(COC(=O)C=C(C)C)[C@H]6C[C@H]6[C@]45C)[C@H]31)[C@H]1C[C@H]12` belongs 6.68.
Regarding `COC(=O)/C(C)=C1\C(=O)[C@H](O)[C@]2(C)C3=C1[C@]14OC(=O)C(C)=C1C[C@H]1[C@](O)(CO)[C@H]5C[C@H]5[C@]1(C)[C@@H]4C[C@]3(OO)[C@H]1C[C@H]12`, the pIC50 is 5.28.
Turning to `C=C1C(=O)O[C@]23C4=C5C(=O)[C@H](O)[C@]6(C)C4=C(C[C@H]2[C@]2(C)C(C[C@]13[C@]5(C)C(=O)OC)[C@](O)(COC(=O)/C(C)=C/C)[C@H]1C[C@H]12)[C@H]1C[C@H]16` (stereo partly drawn), the pIC50 is 5.33.
The same measure, in the same setting: with `COC(=O)/C(C)=C1\C(=O)[C@H](O)[C@]2(C)C3=C1[C@]14OC(=O)C5=C1C[C@H]1[C@](O)(COC(=O)/C(C)=C/COC(=O)CCC(=O)OC5)[C@H]5C[C@H]5[C@]1(C)[C@@H]4C[C@]3(O)[C@H]1C[C@H]12` the figure was less than 4.60.
In the case of `COC(=O)CCC(=O)OCC1=C2C[C@H]3[C@](O)(COC(=O)/C=C(\C)CO)[C@H]4C[C@H]4[C@]3(C)[C@@H]3C[C@@]4(OO)C5=C(/C(=C(\C)C(=O)OC)C(=O)[C@H](O)[C@@]5(C)[C@@H]5C[C@@H]54)[C@]23OC1=O`, the negative-log IC50 (pIC50) was 7.37.
As to `COC(=O)/C(C)=C1\C(=O)[C@H](O)[C@]2(C)C3=C(C[C@@H]4[C@]5(OC(=O)C(CO)=C5C[C@H]5[C@H](CO)[C@H]6C[C@H]6[C@]45C)[C@H]31)[C@H]1C[C@H]12`, the pIC50 was 4.94.
With `COC(=O)CCC(=O)OCC1=C2C[C@H]3[C@](O)(COC(=O)/C=C(\C)CO)[C@H]4C[C@H]4[C@]3(C)[C@@H]3C[C@@]4(OO)C5=C(C6=C(C)C(=O)O[C@]6(O)[C@H](O)[C@@]5(C)[C@@H]5C[C@@H]54)[C@]23OC1=O`, the pIC50 was 7.03.
Still for that read-out and setting: with `C[C@@]12C=C3OC(=O)C(CO)=C3C[C@H]1[C@@H](CO)[C@H]1C[C@H]12` the figure was less than 4.60; with `COC(=O)/C(C)=C1\C(=O)[C@H](O)[C@]2(C)C3=C(C[C@@H]4[C@]5(OC(=O)C(CO)=C5C[C@H]5[C@](O)(COC(=O)/C=C(\C)CO)[C@H]6C[C@H]6[C@]45C)[C@H]31)[C@H]1C[C@H]12`, 6.95.
Turning to `CC1=C2CC3=C(C)[C@H]4C[C@H]4[C@]3(C)C[C@@H]2OC1=O`, the pIC50 was less than 4.60.
Still for that read-out and setting: to `C=C1[C@@H]2C[C@@H]2[C@]2(C)[C@@H]3CC4=C5[C@H](/C(=C(\C)C(=O)OC)C(=O)[C@H](O)[C@@]5(C)[C@@H]5C[C@H]45)[C@@]34OC(=O)C(C)=C4C[C@@H]12` belongs 5.82; to `CC1=C2C3=C4[C@](C)([C@@H]5C[C@@H]5[C@@]4(O)C[C@@H]4[C@]35OC(=O)C3=C5C[C@H]5[C@](O)(COC(=O)/C=C(\C)COC(=O)CCC(=O)OC3)[C@H]3C[C@H]3[C@]45C)[C@@H](O)[C@@]2(O)OC1=O`, 5.15.
Regarding `COC(=O)/C(C)=C1\C(=O)[C@H](O)[C@]2(C)C3=C(C[C@@H]4[C@]5(OC(=O)C6=C5C[C@H]5[C@](O)(COC(=O)/C(C)=C/COC(=O)[C@@H](O)CC(=O)OC6)[C@H]6C[C@H]6[C@]45C)[C@H]31)[C@H]1C[C@H]12`, the pIC50 is 7.89.
On to `CC1=C2[C@H]3[C@@H]4C(=C[C@@H]5[C@]36OC(=O)C(CO)=C6C[C@H]3[C@](O)(COC(=O)/C=C(\C)CO)[C@H]6C[C@H]6[C@]53C)[C@H]3C[C@H]3[C@]4(C)[C@@H](O)[C@@]2(O)OC1=O`, for which the pIC50 was 5.00.
For `CC(=O)OC[C@H]1[C@H]2C[C@H]2[C@]2(C)C=C3OC(=O)C(CO)=C3C[C@@H]12`, the pIC50 was less than 4.60.
For `COC(=O)/C(C)=C1\C(=O)[C@H](O)[C@]2(C)C3=C(C[C@@H]4[C@]5(OC(=O)C(COC(C)=O)=C5C[C@H]5[C@](O)(COC(=O)C=C(C)C)[C@H]6C[C@H]6[C@]45C)[C@H]31)[C@H]1C[C@H]12`, the pIC50 was 6.07.
As for `COC(=O)/C(C)=C1\C(=O)[C@H](O)[C@]2(C)C3=C(C[C@@H]4[C@]5(OC(=O)C(C)=C5C[C@H]5[C@H](COC(C)=O)[C@H]6C[C@H]6[C@]45C)[C@H]31)[C@H]1C[C@H]12`, the pIC50 was 5.74.
Same read-out and setting: with `COC(=O)/C(C)=C1\C(=O)[C@H](O)[C@]2(C)C3=C1[C@]14OC(=O)C5=C1C[C@H]1[C@](O)(COC(=O)/C=C(\C)COC(=O)CCC(=O)OC5)[C@H]5C[C@H]5[C@]1(C)[C@@H]4C[C@]3(OO)[C@H]1C[C@H]12` the figure was 6.32; with `C[C@@H]1CC[C@H]2[C@@H](C)C(=O)O[C@@H]3O[C@@]4(C)CC[C@@H]1[C@]32OO4` [ARTEMISININ], 8.40.
On the same count and under the same terms, with `CC1=C2C3=C4[C@](C)([C@@H]5C[C@@H]5[C@@]4(O)C[C@@H]4[C@]35OC(=O)C3=C5C[C@H]5[C@](O)(COC(=O)/C(C)=C/COC(=O)CCC(=O)OC3)[C@H]3C[C@H]3[C@]45C)[C@@H](O)[C@@]2(O)OC1=O` [CHLORAMULTILIDE C] the figure was less than 4.60; with `C/C=C(\C)C(=O)OC[C@]1(O)[C@H]2C[C@H]2[C@]2(C)[C@@H]3C[C@@]4(O)C5=C(C6=C(C)C(=O)O[C@]6(O)[C@H](O)[C@@]5(C)[C@@H]5C[C@@H]54)[C@@]34OC(=O)C(CO)=C4C[C@@H]12` [CHLORAMULTILIDE D], less than 4.60; with `C/C=C(\C)C(=O)OC[C@]1(O)[C@H]2C[C@H]2[C@]2(C)[C@@H]3CC4=C5[C@H](/C(=C(\C)C(=O)OC)C(=O)[C@H](O)[C@@]5(C)[C@@H]5C[C@H]45)[C@@]34OC(=O)C(C)=C4C[C@@H]12` [SARCANDROLIDE A], 6.49.
As for `COC(=O)/C(C)=C1\C(=O)[C@H](O)[C@]2(C)C3=C(C[C@@H]4[C@]5(OC(=O)C(CO)=C5C[C@H]5[C@](O)(COC(=O)/C(C)=C/CO)[C@H]6C[C@H]6[C@]45C)[C@H]31)[C@H]1C[C@H]12` [SARCANDROLIDE B], the pIC50 is 6.58.
On the same count and under the same terms, with `C/C=C(\C)C(=O)OC[C@]1(O)[C@H]2C[C@H]2[C@]2(C)[C@@H]3C[C@@]4(O)C5=C(C6=C(C)C(=O)O[C@]6(O)[C@H](O)[C@@]5(C)[C@@H]5C[C@@H]54)[C@@]34OC(=O)C(COC(C)=O)=C4C[C@@H]12` [SARCANDROLIDE D] the figure was less than 4.60.
In the case of `C/C=C(\C)C(=O)OC[C@]1(O)[C@H]2C[C@H]2[C@]2(C)[C@@H]3C[C@@]4(O)C5=C(/C(=C(\C)C(=O)OC)C(=O)[C@H](O)[C@@]5(C)[C@@H]5C[C@@H]54)[C@@]34OC(=O)C(COC(C)=O)=C4C[C@@H]12` [SARCANDROLIDE E], the pIC50 was less than 4.60.

System in another series: not listed separately
Nature of the series: Selectivity index, ratio of IC50 for human WI38 cells to IC50 for chloroquine-resistant Plasmodium falciparum Dd2. In kind it is toxicity. Conditions: read-out: Ratio IC50.
Turning to `COC(=O)CCC(=O)OCC1=C2C[C@H]3[C@](O)(COC(=O)/C=C(\C)C=O)[C@H]4C[C@H]4[C@]3(C)[C@@H]3CC4=C5[C@H](/C(=C(\C)C(=O)OC)C(=O)[C@H](O)[C@@]5(C)[C@@H]5C[C@H]45)[C@]23OC1=O`, the selectivity ratio turned out to be 1700.
Turning to `COC(=O)/C(C)=C1\C(=O)[C@H](O)[C@]2(C)C3=C(C[C@@H]4[C@]5(OC(=O)C6=C5C[C@H]5[C@](O)(COC(=O)/C(C)=C/COC(=O)[C@@H](O)CC(=O)OC6)[C@H]6C[C@H]6[C@]45C)[C@H]31)[C@H]1C[C@H]12`, the selectivity ratio is 134.

Another series relates to WI-38. Nature of the series: Cytotoxicity against human WI38 cells after 24 hrs by resazurin assay. Conditions: WI-38, 24 h. For orientation: Resazurin is reduced to fluorescent resorufin, in cell work by metabolically active cells.
`COC(=O)CCC(=O)OCC1=C2C[C@H]3[C@](O)(COC(=O)/C=C(\C)C=O)[C@H]4C[C@H]4[C@]3(C)[C@@H]3CC4=C5[C@H](/C(=C(\C)C(=O)OC)C(=O)[C@H](O)[C@@]5(C)[C@@H]5C[C@H]45)[C@]23OC1=O` gave a pIC50 of 5.05.
On the same count and under the same terms, with `COC(=O)CCC(=O)OCC1=C2C[C@H]3[C@](O)(COC(=O)/C=C(\C)CO)[C@H]4C[C@H]4[C@]3(C)[C@@H]3C[C@@]4(OO)C5=C(/C(=C(\C)C(=O)OC)C(=O)[C@H](O)[C@@]5(C)[C@@H]5C[C@@H]54)[C@]23OC1=O` the figure was less than 4.00; with `COC(=O)/C(C)=C1\C(=O)[C@H](O)[C@]2(C)C3=C(C[C@@H]4[C@]5(OC(=O)C6=C5C[C@H]5[C@](O)(COC(=O)/C(C)=C/COC(=O)[C@@H](O)CC(=O)OC6)[C@H]6C[C@H]6[C@]45C)[C@H]31)[C@H]1C[C@H]12`, 5.76.
